Results on 38 variants are retold here after the RNAGym collection of RNA variant scans (doi:10.1126/science.aae0568).

This sample holds only a part of the variants without activity. Some results are limits rather than exact numbers.

The labels stand for the following.
B1: tRNA (parent)
chain: GUUCCGUUGGCGUAAUGGUAACGCGUCUCCCUCCUAAGGAGAAGACUGCGGGUUCGAGUCCCGUACGGAACG

Variants of B1 are the subject of this series. Put plainly: yeast fitness relative to wild type (ratio to wild type); higher = fitter; tRNA-Arg(CCU), competitive growth, 37 C, YPD. In short, it runs like this:
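Changes in genotype frequencies gave Darwinian fitness relative to wild type. Frequencies were read by 100-nucleotide paired-end sequencing of gene amplicons before and after pooled Saccharomyces cerevisiae strains, carrying tRNA-Arg(CCU) gene variants at the native locus, were competed in YPD at 37°C for 24 hours in six replicates. A genotype was kept only with ≥ 100 starting reads, and estimates < 0.5 were set to 0.5.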
As to GUUCUGUUGGCGUAAUGGUAAUGCGUCUCCCUCCUGAGGAGAAGACUGCGGGUUCGAGUCCCGUACGGAACG [C5U C22U A36G], the yeast fitness amounted to 0.749.

With GUUCUGUUGGCGUAAUGGUAAGGCGUCUGCCUCCUAAGGAGAAGACUGCGGGUUCGAGUCCCGUACGGAACG [C5U C22G C29G], the yeast fitness was found to be 0.602.

In the case of GUUCUGUUGGCGUAAUGGUAAUGAGUCUCCCUCCUAAGGAGAAGACUGCGGGUUCCAGGCCCGUACGGAACG [C5U C22U C24A G56C U59G], the yeast fitness is ≤ 0.5.

As to GUUCUGUUGGCGUAAUGGUAAGGCGUCUCCCUCCUAAGGAGAAGACUGCGGGUUCGAGUCCCGUACGGAUCG [C5U C22G A70U], the yeast fitness amounted to 0.754.

As to GUUCUGUUGGCGUAAUGGUAACGCGUGUCCCUCCUAAGCAGAAGACUGCGGAUUCGAGUCCCGUACGGAACG [C5U C27G G39C G52A], the yeast fitness was ≤ 0.5.

In the case of GUUCUGUUGGCGUAAUGGUAACGCGUGUCCCUCCUAAGGAGAAGACUGCGGGUUCGAGUCCCGUACGGCACG [C5U C27G A69C], the yeast fitness is ≤ 0.5.

GUUCUGUUGGCGUAAUGGUAAGGCGUCUACCUCCUAAGGAGAAGUCUGCGGGUUUGAGUCCCGUACGGAACG [C5U C22G C29A A45U C55U]: the yeast fitness is ≤ 0.5.

Regarding GUUCUGUUGGCGUAAUGGUAACGGGUCUCCCUCCUAAGGCGAAGACUGCGGGUUCGAGUCCCGUACGGCACG [C5U C24G A40C A69C], the yeast fitness is 0.522.

Take GUUCUGUUGGCGUAAUGGUAACGCGUAUCCCUCCUAAGGAGAAGACUGCGGGUUCGAGUCCCCUACGGAACG [C5U C27A G63C]: the yeast fitness was ≤ 0.5.

As to GUUCUGUUGGCGUAAUGGUAACGAGUCUCCCUCCUAAGGAAAAGACUGCGGGUUCGAGUCCCGUACGGCACG [C5U C24A G41A A69C], the yeast fitness is ≤ 0.5.

In the case of GUUCUGUUGGCGUAAUGGUAACGUGUCUCCCUCCUAAGGAGCAGACUGCGGGUUCGAGUCCCGUACGGAACG [C5U C24U A42C], the yeast fitness amounted to 0.746.

Consider GUUCUGUUGGCGUAAUGGUAAUGCGUCUCCCUUCUAAGGAGAAGACUGCGGGAUCGAGUCCCGUACGGAACG [C5U C22U C33U U53A], for which the yeast fitness is ≤ 0.5.

Take GUUCUGUUGGCGUAAUGGUAAUGCGUCUCCCUUCUAAGGAGAAGACUGCGGGUUCGAGUCCCGUACGGAACG [C5U C22U C33U]: the yeast fitness came out at 0.561.

As to GUUCUGUUGGCGUAAUGGUAAAGCGUCUCCCUCCUAAGGAGAAGACUGCGGGUUCGAGUCUCGUCCGGAACG [C5U C22A C61U A65C], the yeast fitness is ≤ 0.5.

Consider GUUCUGUUGGCGUAAUGGUAAUGCGUCUCCCUCCUAAGGAGAAGGCUGCGGGUUCGAGUCCCGUACGGAACG [C5U C22U A45G], for which the yeast fitness turned out to be 0.666.

In the case of GUUCUGUUGGCGUAAUGGUAACGUGUCUACCUCCUAAGGAGAAGACUGCGGGUUCGAGUCCCGUACGGAACG [C5U C24U C29A], the yeast fitness came to 0.574.

Take GUUCUGUUGGCGUAAUGGUAAGGCGUCUCCCUCCUAAGGAGAAGCCUGCGGGUUCGAGUCCCGUACGGAACG [C5U C22G A45C]: the yeast fitness is 0.566.

On to GUUCUGUUGGCGUAAUGGUAACGUGUCUCCCUCCUGAGGACAAGACUGCGGGUUCGAGUCCCGUACGGAACG [C5U C24U A36G G41C], for which the yeast fitness is ≤ 0.5.

As for GUUCUGUUGGCGUAAUGGUAAUGCGUCUCCUUCCUAAGGAGAAGACUGAGGGUUCGAGCCCCGUACGGAACG [C5U C22U C31U C49A U59C], the yeast fitness is ≤ 0.5.

With GUUCUGUUGGCGUAAUGGUAAUGCGUCUCCCUCCUAAGGAGAAGACUGCGGGCUCGAGGCGUGUACGGAACG [C5U C22U U53C U59G C61G C62U], the yeast fitness was ≤ 0.5.

As for GUUCUGUUGGCGUAAUGGUAACGGGUCUCCCUCCUAAGGAGAAGACUGCGGGUUCGAGUCCCGUACGGAACG [C5U C24G], the yeast fitness worked out at 0.571.

With GUUCUGUUGGCGUAAUGGUAAGGCGUCUCCCUCCUAAGGGGAAGAUUGCGGGUUCGAGUCCUGUACGGAACG [C5U C22G A40G C46U C62U], the yeast fitness is ≤ 0.5.

As to GUUCUGUUGGCGUAAUGGUAACGCGUGUCCGUCCUAAGGAGAAGACUGCGGGUUCGAGUCCCGUACGGAACG [C5U C27G C31G], the yeast fitness was determined as 0.679.

With GUUCUGUUGGCGUAAUGGUAACGAGUCUCCCUUCUAAGGAGAAGACUGCGGGUUCGAGUCCCGUACGGAUCG [C5U C24A C33U A70U], the yeast fitness is ≤ 0.5.

As for GUUCUGUUGGCGUAAUGGUAACGCGUAUCCCUCCUAAGGAGUAGACUAGGGGUUCGAGUACCGUACGGAACG [C5U C27A A42U G48A C49G C60A], the yeast fitness was found to be 0.592.

Consider GUUCUGUUGGCGUAAUGGUAAGGCGUCUCCCUCCUAAGGAGAAGACUGCGGGUUCGAGUCCCGUAGGGAACG [C5U C22G C66G], for which the yeast fitness was determined as 0.547.

Consider GUUCUGUUGGCGUAAUGGUAAUGCGUCUCCCUCCUAUGGAGAAGACUGCGGGUUCGAGUCCCGUACGGAACG [C5U C22U A37U], for which the yeast fitness amounted to 0.535.

Regarding GUUCUGUUGGCGUAAUGGUAAUGCGUCUCCCUCCUAAGGAGAAGACUGCGGGUUCGAGUCCCGUAUGGAACG [C5U C22U C66U], the yeast fitness was ≤ 0.5.

For GUUCUGUUGGCGUAAUGGUAAAGCAUCUCCCUCCUAAGGAGAAGACUGCGGGUUCGAGUCCCGUACGGAACG [C5U C22A G25A], the yeast fitness was determined as 0.781.

Turning to GUUCUGUUGGCGUAAUGGUAACGUGUCUCCCUCCUAAGGAGAACACUGCGGGUUCGAGUACCGUACGGAACG [C5U C24U G44C C60A], the yeast fitness amounted to 0.527.

Consider GUUCUGUUGGCGUAAUGGUAAGGCGUCUACCUCCUAAGGAGAAGUCUGCGGGUUCGAGUCCCGUACGGAUCG [C5U C22G C29A A45U A70U], for which the yeast fitness is 0.539.

In the case of GUUCUGUUGGCGUAAUGGUAACGGGUCUCGCUCCUUAGGAGAAGACUGCGGGUUUGAGUCCCGUACGGCACG [C5U C24G C30G A36U C55U A69C], the yeast fitness is ≤ 0.5.

GUUCUGUUGGCGUAAUGGUAACGUGUCUCCCUCCUAAGGAGCAGACUGCGGGUUCGUGUCCCCUACGGAACG [C5U C24U A42C A57U G63C]: the yeast fitness was ≤ 0.5.

Turning to GUUCUGUUGGCGUAAUGGUAAUGCGUCUCCCUUCUAAGGAGAAGACUGCGGGUUCGAGUCGCGUACGGAACG [C5U C22U C33U C61G], the yeast fitness is ≤ 0.5.

Consider GUUCUGUUGGCGUAAUGGUAAGGCGUCUCCCUCCUAAGGGGAAGACUGCGGGUUCGAGUCCCGUACGGAGCG [C5U C22G A40G A70G], for which the yeast fitness is ≤ 0.5.

In the case of GUUCUGUUGGCGUAAUGGUAAAGCGUCUCCCUCCUAAGGAGAAGACUGCGGGUUCGAGUGCCGUACGGAACG [C5U C22A C60G], the yeast fitness came to 0.628.

On to GUUCUGUUGGCGUAAUGGUAAGGCGGCUCCCUCCUAAGGAGCAGACUGCGAGUUCGAGUCCCGUACGGAACG [C5U C22G U26G A42C G51A], for which the yeast fitness amounted to 0.537.

On to GUUCUGUUGGCGUAAUGGUAAUCCGUCUCCCUCCUGAGGAGAAGACUGCGGGUUCGAGUCCCGUACAGAACG [C5U C22U G23C A36G G67A], for which the yeast fitness was ≤ 0.5.
